Experiment [1] relates to Peritoneal macrophage cell. Put plainly: Inhibition of LPS-induced TNFalpha secretion in C57BL/6J mouse peritoneal macrophages at 10 uM after 24 hrs. In kind it is functional. The method, boiled down:
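Macrophages from male C57BL6J mice, harvested 4 days after i.p. thioglycollate. Cells adhered 2 h, then 24 h at 37 °C with compound (10^-5 M final), LPS 1 µg/mL and 5% FCS. Supernatant put on L929 cells with actinomycin D 0.5 µg/mL for 20 h, then MTT 4 h, A570. Triplicate wells. Inhibition = (L−S)/(L−B)×100. Indomethacin reference.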

For a further experiment, the system named is Liver microsomes. As to the kind of experiment: Antioxidant activity in rat liver microsomes assessed as inhibition of ferrous-cystine-induced lipid peroxidation after 15 mins. In kind it is functional, Microsome. The method, boiled down: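 Microsomes from rat liver suspended in 100 mM Tris-HCl pH 7.4. Then 50 µM FeSO4 added and a further 15 min at 37 °C. Stopped with 20% TCA and spun. Supernatant heated with 0.67% TBA 10 min, read at 532 nm. Tested over several concentrations.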
(In general: Microsomes from liver hold many membrane-bound enzymes, among them those of drug oxidation.)

For another experiment, the system named is A2780. Put plainly: Cytotoxicity against human A2780 cells. It counts as cell-based.
The next experiment deals with HCT-8. As to the kind of experiment: Cytotoxicity against human HCT8 cells. It counts as cell-based.
Experiment [2] is described as follows: Cytotoxicity against human Bel7402 cells. It counts as cell-based. The settings on record: Bel-7402.
Experiment [3] can be described thus: Cytotoxicity against human BGC823 cells. In kind it is cell-based. The settings on record: BGC-823.
The test system of a further experiment is A549. As to the kind of experiment: Cytotoxicity against human A549 cells. In kind it is cell-based.
Experiment [4] relates to Peritoneal macrophage cell. Put plainly: Inhibition of LPS-induced TNFalpha secretion in C57BL/6J mouse peritoneal macrophages after 24 hrs. It counts as functional, cell-based.

pIC50: −log10 of the molar value.

In ChEMBL document CHEMBL1139887, “Glycosides from the stem bark of Fraxinus sieboldiana” (J Nat Prod, 2007) one finds inhibition and IC50 data, which are given here for eleven compounds.

For orientation: inhibition means the percentage by which the read-out fell short of the control. Low values mean a weak effect, high ones a strong effect. Usually pIC50 stands for −log10 of the IC50, conventionally taken in molar units. Compound `COc1cc(O[C@@H]2O[C@H](CO)[C@@H](O)[C@H](O)[C@H]2O)ccc1O[C@@H]1O[C@H](CO)[C@@H](O)[C@H](O)[C@H]1O` had an inhibition at 10 µM in experiment [1] of 16.3%. In addition, the pIC50 was less than 5.00 in the experiment with Liver microsomes; less than 5.30 with A2780; less than 5.30 in the experiment on HCT-8; less than 5.30 in experiment [2]; less than 5.30 in experiment [3]; less than 5.30 in the experiment on A549.

Compound `COc1cc([C@@H](O)[C@H](O)CO)cc(OC)c1O[C@@H]1O[C@H](CO)[C@@H](O)[C@H](O)[C@H]1O` registered an inhibition at 10 µM in experiment [1] of 27.5%. For the same compound, the pIC50 with Liver microsomes was less than 5.00; in the experiment with A2780, less than 5.30; in the experiment on HCT-8, less than 5.30; in experiment [2], less than 5.30; in experiment [3], less than 5.30; in the experiment on A549, less than 5.30.

Regarding `COc1cc(CCO[C@@H]2O[C@H](CO[C@@H]3OC[C@](O)(CO)[C@H]3O)[C@@H](O)[C@H](O)[C@H]2O)ccc1O`, the inhibition at 10 µM in experiment [1] came to 44.3%. The pIC50 was less than 5.00 in the experiment with Liver microsomes; less than 5.30 in the experiment with A2780; less than 5.30 in the experiment with HCT-8; less than 5.30 in experiment [2]; less than 5.30 in experiment [3]; less than 5.30 in the experiment on A549. Moreover, the pIC50 in experiment [4] is 5.80.

Consider `COc1cc([C@H](O)[C@@H](O)CO)cc(OC)c1O[C@@H]1O[C@H](CO)[C@@H](O)[C@H](O)[C@H]1O`, for which at 10 µM the inhibition in experiment [1] was 28.2%. In addition, the pIC50 was less than 5.00 in the experiment on Liver microsomes; less than 5.30 in the experiment with A2780; less than 5.30 in the experiment with HCT-8; less than 5.30 in experiment [2]; less than 5.30 in experiment [3]; less than 5.30 with A549.

In experiment [1], `COc1cc(O[C@@H]2O[C@H](CO)[C@@H](O)[C@H](O)[C@H]2O)cc(OC)c1O[C@@H]1O[C@H](CO)[C@@H](O)[C@H](O)[C@H]1O` returned an inhibition at 10 µM of 25.2%. The pIC50 in the experiment on Liver microsomes is less than 5.00; in the experiment on A2780 it was less than 5.30; in the experiment on HCT-8, less than 5.30; in experiment [2] it was less than 5.30; in experiment [3], less than 5.30; in the experiment with A549 it was less than 5.30.

Turning to `COc1cc([C@@H](O)[C@@H](O)CO)cc(OC)c1O[C@@H]1O[C@H](CO)[C@@H](O)[C@H](O)[C@H]1O`, the inhibition at 10 µM in experiment [1] stood at 26.6%. For the same compound, the pIC50 in the experiment with Liver microsomes was less than 5.00; in the experiment with A2780, less than 5.30; in the experiment on HCT-8, less than 5.30; in experiment [2], less than 5.30; in experiment [3], less than 5.30; with A549 it was less than 5.30.

In experiment [1], `OC[C@@]1(O)CO[C@@H](OC[C@H]2O[C@@H](OCCc3ccc(O)c(O)c3)[C@H](O)[C@@H](O)[C@@H]2O)[C@@H]1O` displayed an inhibition at 10 µM of 28.8%. Also, the negative logarithm of the IC50 (pIC50) was 6.05 with Liver microsomes; less than 5.30 in the experiment with A2780; less than 5.30 with HCT-8; less than 5.30 in experiment [2]; less than 5.30 in experiment [3]; less than 5.30 in the experiment with A549.

As to `COc1cc(C(=O)OC[C@H]2O[C@@H](Oc3cc4ccc(=O)oc4cc3O)[C@H](O)[C@@H](O)[C@@H]2O)ccc1O[C@@H]1O[C@H](CO)[C@@H](O)[C@H](O)[C@H]1O`, testing at 10 µM in experiment [1] gave an inhibition of 30.8%. In addition, the pIC50 in the experiment on Liver microsomes was less than 5.00; in the experiment on A2780, less than 5.30; in the experiment on HCT-8, less than 5.30; in experiment [2], less than 5.30; in experiment [3], less than 5.30; in the experiment with A549, less than 5.30.

Regarding `CC1=C[C@@H](C2=C(C)CC[C@H](O[C@@H]3O[C@H](CO)[C@@H](O)[C@H](O)[C@H]3O)C2(C)C)[C@@H](/C=C(/C)C(=O)O)OC1` [FRAXINUACIDOSIDE], the negative-log IC50 (pIC50) is less than 5.00 in the experiment on Liver microsomes; less than 5.30 in the experiment on A2780; less than 5.30 in the experiment on HCT-8; less than 5.30 in experiment [2]; less than 5.30 in experiment [3]; less than 5.30 in the experiment on A549.

In experiment [1], `COc1ccc2c(c1)c(CC(=O)O)c(C)n2C(=O)c1ccc(Cl)cc1` [INDOMETHACIN] gave an inhibition at 10 µM of 33.2%.

For `O=C(/C=C/c1ccc(O)c(O)c1)OC[C@H]1O[C@H]2OC[C@H](c3ccc(O)c(O)c3)O[C@@H]2[C@@H](O)[C@@H]1O` [PLANTASIOSIDE], the pIC50 in the experiment with HCT-8 is 5.47.
